Assay outcomes (PubChem)
PHOSPHO1 inh: PubChem AID 1565 | Phosphoethanolamine/phosphocholine phosphatase (Homo sapiens), Q8TCT1 | recombinant PHOSPHO1, absorbance phosphatase assay | inhibition, % at 13.3 µM | 290,000 compounds, 1.1% hits; in the data active = inhibition above about 60%
Target sequence (Q8TCT1 whole entry, looked up): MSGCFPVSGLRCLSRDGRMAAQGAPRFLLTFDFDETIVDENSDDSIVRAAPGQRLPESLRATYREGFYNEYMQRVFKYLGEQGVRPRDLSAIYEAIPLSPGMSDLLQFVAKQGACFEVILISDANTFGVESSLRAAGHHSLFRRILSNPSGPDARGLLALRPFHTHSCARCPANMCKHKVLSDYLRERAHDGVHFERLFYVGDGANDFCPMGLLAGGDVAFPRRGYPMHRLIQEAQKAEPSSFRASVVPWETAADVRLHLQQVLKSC
CR mimetic SO: reduction of superoxide in aged yeast, primary screen, HTS; superoxide response (% of plate mean), % at 10 µM; S. cerevisiae aged cells, superoxide DHE fluorescence; stronger effect = lower value; 330,000 compounds, 0.18% hits;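 active = superoxide response under a set limit, about three screen SD below normal, cut at about 65% in these data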;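 also: yeast aged for seven days with compound at 30 °C before DHE staining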
PvdQ acylase: P. aeruginosa PvdQ acylase inhibitors, primary screen, biochemical, fluorescence, plate reader and imaging, single point | purified PvdQ acylase | inhibition, % at 10 µM | 340,000 compounds, 0.063% hits; in the data active = inhibition above about 30%, passing the limit was not always enough
IMP-1 inhibitor: IMP-1 metallo-beta-lactamase inhibitors, primary screen, biochemical, epi-absorbance readout, Pseudomonas aeruginosa enzyme; purified IMP-1, nitrocefin hydrolysis, epi-absorbance fluorescence; inhibition, % at 5.6 µM; 290,000 compounds, 0.45% hits;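 active = inhibition above the mean plus 3 SD of all compounds in the same screening run, cut at about 4.5% in these data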
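System: Purified recombinant IMP-1 metallo-beta-lactamase enzyme | Measured by: Fluorescence quenching readout, ex 480/em 530 nm | Replication: Singlicate | Incubation: 15 min preincubation plus 25 min reaction at 25 °C | Evaluation: Percent inhibition from optical density relative to buffer-blank wells | Benchmarks: DMSO with and without IMP-1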
VIM-2 inhibitor: VIM-2 metallo-beta-lactamase inhibitors, primary screen, biochemical, epi-absorbance readout, Pseudomonas aeruginosa enzyme; purified VIM-2, nitrocefin hydrolysis, epi-absorbance fluorescence; inhibition, % at 5.6 µM; 290,000 compounds, 0.89% hits; AID 1527, 2009;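 active = inhibition above the mean of all tested compounds plus 3 SD, cutoff set per screening run, cut at about 7.5% in these data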;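 also: red hydrolysis product quenches plate fluorescence so inhibitors raise well fluorescence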
Large screens that a line does not name were inactive. Only some compounds are listed: those with a hit (about 2.2% of all), similar ones and a draw of the others.

Cc1ccc(/C=C(\CCC(=O)O)c2nc3ccccc3s2)cc1[N+](=O)[O-]	VIM-2 inhibitor 8.8
C=CCC[C@@H](Cc1ccc(F)cc1)C(=O)OC[C@H](C)NC(=O)[C@@H](CC=C)CC(=O)N[C@@H](CO)Cc1ccccc1	none (no result: PHOSPHO1 inh, IMP-1 inhibitor, VIM-2 inhibitor)
CCOC(=O)C1(Cc2cccc(Cl)c2)CCCN(C(=O)CN2C(=O)CSC2=O)C1 (configuration not stated)	none
COc1cc(-c2nnc(NC(=O)c3ccc(S(=O)(=O)N4CCOCC4)cc3)o2)cc(OC)c1OC	none (no result: PvdQ acylase)
COc1ccc(C(CNc2ncnc3sc(C)c(C)c23)N(C)C)cc1 (configuration not stated)	VIM-2 inhibitor 8.8
COc1ccc(N2C(=S)NC3N2C(=S)NC3(C)c2ccccc2)cc1 (configuration not stated)	PHOSPHO1 inh 60.9
NC(=O)[C@@H]1CCCN1Cc1nc(Cc2ccccc2Cl)no1	none
CC(=O)c1c(C)[nH]c(C(=O)CSc2nnc(CN3CCCCCC3=O)n2-c2ccccn2)c1C	PHOSPHO1 inh 67.4
NS(=O)(=O)c1ccc(S(=O)(=O)N(Cc2ccccc2F)CC2CCCO2)cc1 (configuration not stated)	IMP-1 inhibitor 5.0
Nn1c(SCC(=O)Nc2ccc(F)cc2F)nnc1-c1cccnc1	none
Cc1cc(NC(=O)CSC2=Nc3ccccc3C3=NC(Cc4ccccc4)C(=O)N23)n[nH]1 (configuration not stated)	none
O=C(NN1C(=O)/C(=C/C=C/c2ccco2)SC1=S)c1ccccc1O	PHOSPHO1 inh 86
Cc1cc(NC(=O)COC(=O)c2ccccc2[N+](=O)[O-])no1	none
CCC1(C)Cc2ccccc2C(=S)N1 (configuration not stated)	none
CCCc1cc(NCCCO)n2c(nc3ccccc32)c1C#N	VIM-2 inhibitor 10.2 (no result: PvdQ acylase)
NC(=O)C1CCCN(C(=O)CN2C(=O)NC(c3ccccc3)(c3ccccc3)C2=O)C1 (configuration not stated)	none (no result: PHOSPHO1 inh, CR mimetic SO, IMP-1 inhibitor, VIM-2 inhibitor)
Cn1c(=O)c2c(nc(SCC(=O)O)n2Cc2cc3c(cc2Cl)OCO3)n(C)c1=O	PHOSPHO1 inh 63.7
Cc1cc(F)ccc1NCC(=O)Nc1ccccc1Br	none
Cc1ccc(S(=O)(=O)N2CC=C(C(=O)NC3CCCC3)CC2)cc1	none
O=C(CCC(=O)c1cccs1)c1cccs1	IMP-1 inhibitor 4.6
Cn1c(-c2ccc3c(c2)OCO3)c(C(=O)O)c(=O)c2ccccc21	VIM-2 inhibitor 11
COC(=O)c1[nH]c2ccccc2c1NC(=O)CN1CCCCCC1	PHOSPHO1 inh 65.3
COCCN(Cc1ccccc1)C(=O)C1CCN(C(=O)Nc2ccccc2)CC1	none (no result: PHOSPHO1 inh, IMP-1 inhibitor, VIM-2 inhibitor)
C=CCn1c(CCc2cc(C(C)(C)C)c(O)c(C(C)(C)C)c2)n[nH]c1=S	none
CCNC(=O)NC(=O)COC(=O)c1ccccc1SCC(=O)NC(=O)NCC	VIM-2 inhibitor 11
O=C(COC(=O)c1ccc[n+]([O-])c1)Nc1c(Br)cc([N+](=O)[O-])cc1Br	none (no result: PvdQ acylase)
O=C1N(c2ccccc2)C[C@@H]2C[C@@H](c3cc4ccccc4o3)N3CCC[C@@]123	PvdQ acylase 42 (no result: CR mimetic SO)
Cc1ccc(Nc2nnc(-c3ccncc3)s2)c(Br)c1	none
CNC(=S)N/N=C/c1cn(CCOc2cccc(OC)c2)c2ccccc12	none
Cc1nn(-c2ccccc2)c(Cl)c1/C=C1\SC(=S)NC1=O	PHOSPHO1 inh 64
Cc1ccc(C(=O)Cn2ncsc2=N)cc1	IMP-1 inhibitor 25.0
Cn1ncc(Cl)c1C(=O)N1CCN(c2ncccn2)CC1	PHOSPHO1 inh 63
CCN(CC)CCCNC(=S)N(Cc1cccnc1)Cc1cc2cc(C)cc(C)c2[nH]c1=O	VIM-2 inhibitor 11.7
Cc1[nH]c(=O)c(C(=O)/C=C/c2ccccc2F)c2c1CCCC2	none
Oc1ccc(CNc2ccccc2F)c2cccnc12	PHOSPHO1 inh 97
COc1ccc(C(CNC(=O)C(C)(C)Oc2ccc(Cl)cc2)N2CCOCC2)cc1 (configuration not stated)	none (no result: PHOSPHO1 inh, CR mimetic SO, IMP-1 inhibitor, VIM-2 inhibitor)
Cc1cc2nc(-c3ccc(SCC(=O)Nc4ccc(S(=O)(=O)NC5CC5)cc4)nc3)[nH]c2cc1C	none
Cc1[nH]nc(C(=O)NN=Cc2ccccc2Cl)c1N=NN(C)C	none (no result: PHOSPHO1 inh, CR mimetic SO, IMP-1 inhibitor, VIM-2 inhibitor)
COc1cc(CC(=O)NCC(C)(C)N2CCOCC2)cc(OC)c1OC	none
CN(C)S(=O)(=O)c1ccc(C(=O)NCc2ccccn2)cc1	PHOSPHO1 inh 61.5
CC(C)(C)c1ccc(-c2n[nH]c(=S)n2Cc2ccccc2)cc1	none
COCC1CCN(C(=O)C2CCC(=O)N(C3CCCCCC3)C2)CC1 (configuration not stated)	none
Cc1c(CC(=O)O)c(=O)oc2cc3occ(-c4ccc(F)cc4)c3cc12	none
O=C(c1nn2c(C(F)(F)F)cc(-c3ccccc3)nc2c1Cl)N1CCN2CCCC2C1 (configuration not stated)	VIM-2 inhibitor 9.1 (no result: PHOSPHO1 inh, CR mimetic SO)
Cc1nc(SCC(=O)Nc2c(C)n(C)n(-c3ccccc3)c2=O)c(C#N)c(C)c1C	none (no result: PHOSPHO1 inh, IMP-1 inhibitor, VIM-2 inhibitor)
CC1(c2ccccc2)NC(=S)N2C1NC(=S)N2c1ccccc1 (configuration not stated)	PHOSPHO1 inh 60.8
COc1ccccc1CC(=O)Nc1ccc(S(=O)(=O)N2CC(C)CC(C)C2)cc1 (configuration not stated)	none (no result: PHOSPHO1 inh, IMP-1 inhibitor, VIM-2 inhibitor)
ONC(=Nc1ccc(Cl)cc1)c1ccccc1	none
Cc1cc(N2O[C@]34C=C[C@]25C[C@@H](O)CC[C@]5(C)C3CC[C@]2(C)[C@@H]([C@H](C)/C=C/[C@H](C)C(C)C)CC[C@H]24)no1 (some centres not stated)	CR mimetic SO 56.9 (no result: PHOSPHO1 inh, IMP-1 inhibitor, VIM-2 inhibitor)
Cc1cccn2c(=O)c3cc(C(=O)N4CCCCC4)sc3nc12	VIM-2 inhibitor 12
O=C(CCN1C(=O)C2C3C=CC(C4CC34)C2C1=O)Nc1ccc(Cl)cc1O (configuration not stated)	IMP-1 inhibitor 13.4
c1csc(CCNc2ncnc3sc4c(c23)CCC4)c1	none (no result: IMP-1 inhibitor, VIM-2 inhibitor)
COc1ccccc1NC(=O)CSc1nccc(-c2ccco2)n1	none (no result: PHOSPHO1 inh, IMP-1 inhibitor, VIM-2 inhibitor)
Cc1cc2cc(CN(Cc3cccs3)C(=S)NCc3ccco3)c(=O)[nH]c2cc1C	VIM-2 inhibitor 8.6
C=CCOC(=O)N1CCC2CC1c1cc(-c3cccc(C)c3)ccc12 (configuration not stated)	none (no result: PHOSPHO1 inh, CR mimetic SO, IMP-1 inhibitor, VIM-2 inhibitor)
COc1ccc(C(=O)/C=C/c2ccc(OC3CSC3)cc2)cc1OC	none
CN1C(C(=O)NCc2cccc(C(F)(F)F)c2)CC2Cn3c(nc4cc(Cl)c(Cl)cc43)C21 (configuration not stated)	none (no result: IMP-1 inhibitor, VIM-2 inhibitor)
Cn1c(N)c(C(=O)Nc2c(Cl)cccc2Cl)sc1=S	none
Cc1ncsc1C(=O)N1CCCC(CNS(=O)(=O)c2cccs2)C1 (configuration not stated)	none
CCn1c(SCC(=O)c2[nH]c(C)c(C(C)=O)c2C)nnc1-c1ccccc1	PHOSPHO1 inh 75.2
COc1ccc(OCCc2nnc(N)s2)cc1	PHOSPHO1 inh 62.3
O=C(NCc1ccccc1Cl)c1ccc(Cn2cc(C(F)(F)F)ccc2=O)cc1	PHOSPHO1 inh 64.6
COc1cccc(Cn2c(=O)c3ccccc3n3nc(C)cc23)c1	VIM-2 inhibitor 9.1
Cc1ccc(-n2c([C@@H]3C[C@H]3c3ccccc3)n[nH]c2=S)cc1	none
Cc1[nH]n(C(C)(C)C)c(=O)c1Sc1ccccc1	PHOSPHO1 inh 94.5
N#CC1=C2SCN(Cc3ccccc3)CN2C(=O)CC1c1cccs1 (configuration not stated)	PHOSPHO1 inh 68
CC(C)N(Cc1cnn(C)c1)C(=O)C1CCC(=O)N(CCc2cccc(F)c2)C1 (configuration not stated)	PHOSPHO1 inh 61.0
O=C(CSc1nccc(=O)[nH]1)NCc1ccco1	none
Cc1nn(CCc2n[nH]c(=S)n2-c2ccc(F)c(Cl)c2)c(C)c1[N+](=O)[O-]	VIM-2 inhibitor 9.7
